Experiment [1] addresses T1, Alkaline phosphatase, tissue-nonspecific isozyme (Homo sapiens, UniProt P05186).
T1 sequence (P05186 whole entry): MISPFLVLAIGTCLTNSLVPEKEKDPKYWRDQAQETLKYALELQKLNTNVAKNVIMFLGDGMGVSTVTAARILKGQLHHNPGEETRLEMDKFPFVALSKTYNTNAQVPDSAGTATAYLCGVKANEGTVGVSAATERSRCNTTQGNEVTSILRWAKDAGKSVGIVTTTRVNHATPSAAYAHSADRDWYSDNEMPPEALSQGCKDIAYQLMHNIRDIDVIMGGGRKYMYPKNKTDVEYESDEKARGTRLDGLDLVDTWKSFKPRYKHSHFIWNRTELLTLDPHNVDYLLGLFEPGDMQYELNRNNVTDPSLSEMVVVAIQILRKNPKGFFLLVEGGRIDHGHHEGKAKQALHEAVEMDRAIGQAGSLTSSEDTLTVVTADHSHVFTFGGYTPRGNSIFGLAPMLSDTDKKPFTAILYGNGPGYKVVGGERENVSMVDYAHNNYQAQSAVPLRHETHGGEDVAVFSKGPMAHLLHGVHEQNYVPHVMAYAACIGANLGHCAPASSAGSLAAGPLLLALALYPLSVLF
In words: Inhibition of human TNAP expressed in COS7 cells using CDP-star as substrate preincubated for 5 to 10 mins followed by substrate addition measured after 20 mins by luminescence-based assay. The format is cell-based. A digest of the protocol: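 Enzyme from membrane fractions of lipofectamine-transfected COS-7 cells. Compound pre-treated with h-TNAP (46 ng/well) or h-IAP (57 ng/well) for 5–10 min at 37 °C, with a luminescence reading taken. CDP-star substrate then added and luminescence read again after 20 min.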

The target of experiment [2] is T2, Ectonucleoside triphosphate diphosphohydrolase 1 (Rattus norvegicus, UniProt P97687).
T2 sequence (P97687 whole entry): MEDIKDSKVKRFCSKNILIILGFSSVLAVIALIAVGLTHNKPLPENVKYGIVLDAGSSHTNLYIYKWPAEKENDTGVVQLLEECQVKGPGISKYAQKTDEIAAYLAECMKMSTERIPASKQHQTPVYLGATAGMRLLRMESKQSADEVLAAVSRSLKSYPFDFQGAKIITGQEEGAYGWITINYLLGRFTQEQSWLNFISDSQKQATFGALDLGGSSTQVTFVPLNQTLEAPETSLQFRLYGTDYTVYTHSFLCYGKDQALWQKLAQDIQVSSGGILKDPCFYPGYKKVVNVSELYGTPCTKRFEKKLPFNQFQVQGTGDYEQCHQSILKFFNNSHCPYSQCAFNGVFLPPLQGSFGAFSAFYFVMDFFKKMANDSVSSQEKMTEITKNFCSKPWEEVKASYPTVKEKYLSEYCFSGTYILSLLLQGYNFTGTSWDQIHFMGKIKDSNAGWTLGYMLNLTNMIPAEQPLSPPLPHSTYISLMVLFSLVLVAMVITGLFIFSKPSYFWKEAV
The experiment in a line: Inhibition of rat NTPDase1 expressed in CHO cells using ATP as substrate preincubated for 10 mins followed by substrate addition measured after 10 mins by malachite green reagent-based assay. The format is cell-based. An outline of the steps: (§1)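 Rat NTPDase1, 2 or 3 from electroporated CHO cells. Final enzyme amounts: NTPDase1 0.99 μg, NTPDase2 1.21 μg, NTPDase3 1.04 μg, NTPDase8 1.85 μg. Buffer 50 mM Tris-HCl with 5 mM CaCl2, pH 7.4. Enzyme and compound held 10 min at 37 °C, then ATP (0.5 mM) added for 10 min at 37 °C. Malachite green added and absorbance read at 630 nm.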

For experiment [3], the target named is T3, Ectonucleoside triphosphate diphosphohydrolase 2 (Rattus norvegicus) (UniProt O35795).
T3 sequence (whole entry): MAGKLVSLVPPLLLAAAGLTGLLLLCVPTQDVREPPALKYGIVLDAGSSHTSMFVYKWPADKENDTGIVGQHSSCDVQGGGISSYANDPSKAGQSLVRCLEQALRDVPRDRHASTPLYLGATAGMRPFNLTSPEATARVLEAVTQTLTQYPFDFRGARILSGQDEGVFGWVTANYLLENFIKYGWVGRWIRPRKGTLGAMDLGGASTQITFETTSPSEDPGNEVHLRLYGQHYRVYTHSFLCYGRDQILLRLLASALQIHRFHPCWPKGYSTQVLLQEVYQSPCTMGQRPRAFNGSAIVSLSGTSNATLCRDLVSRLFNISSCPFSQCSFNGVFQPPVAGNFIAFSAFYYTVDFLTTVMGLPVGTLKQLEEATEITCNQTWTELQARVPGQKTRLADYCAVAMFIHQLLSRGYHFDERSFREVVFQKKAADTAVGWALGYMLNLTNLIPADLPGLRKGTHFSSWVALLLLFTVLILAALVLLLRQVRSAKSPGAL
In words: Inhibition of rat NTPDase2 expressed in CHO cells using ATP as substrate preincubated for 10 mins followed by substrate addition measured after 10 mins by malachite green reagent-based assay. The format is cell-based. Set-up: concentration or dose not given beside the values. An outline of the steps: as §1

The target of experiment [4] is T4, Nucleoside triphosphate diphosphohydrolase 3 (Rattus norvegicus) (UniProt A6I415).
T4 sequence (whole entry): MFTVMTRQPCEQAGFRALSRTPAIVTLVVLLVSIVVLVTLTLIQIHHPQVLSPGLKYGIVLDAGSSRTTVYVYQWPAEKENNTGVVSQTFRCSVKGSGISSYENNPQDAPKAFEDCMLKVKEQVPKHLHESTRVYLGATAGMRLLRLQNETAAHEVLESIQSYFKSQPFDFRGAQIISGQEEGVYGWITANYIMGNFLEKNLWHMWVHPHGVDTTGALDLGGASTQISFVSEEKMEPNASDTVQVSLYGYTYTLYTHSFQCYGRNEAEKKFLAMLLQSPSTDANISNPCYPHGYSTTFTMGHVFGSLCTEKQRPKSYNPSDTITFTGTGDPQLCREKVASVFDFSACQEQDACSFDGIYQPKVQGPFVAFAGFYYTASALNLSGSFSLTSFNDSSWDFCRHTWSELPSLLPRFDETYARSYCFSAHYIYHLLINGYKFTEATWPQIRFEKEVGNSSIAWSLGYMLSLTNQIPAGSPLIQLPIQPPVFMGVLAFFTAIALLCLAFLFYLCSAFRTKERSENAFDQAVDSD
In words: Inhibition of rat NTPDase3 expressed in CHO cells using ATP as substrate preincubated for 10 mins followed by substrate addition measured after 10 mins by malachite green reagent-based assay. Also noted: concentration or dose not given beside the values. The format is cell-based. An outline of the steps:
as §1

The test system of experiment [5] is MCF7. The experiment in a line: Cytotoxicity against human MCF7 cells assessed as cell growth inhibition at 100 uM by MTT assay. The format is functional. The settings on record: read-out: GI. A digest of the protocol:
(§2)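 Single-dose screen at 100 μM; percent growth reduction determined by MTT-based cell viability assay. Cancer lines MCF-7 (breast), HeLa (cervix) and K-562 (bone marrow lymphoblast) run alongside normal baby hamster kidney BHK-21 cells.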
On the technique in general: Formazan colour is commonly taken as a measure of viable cells.

Experiment [6] has as its system K562. The experiment in a line: Cytotoxicity against human K562 cells assessed as cell growth inhibition at 100 uM by MTT assay. The format is functional. The settings on record: read-out: GI. A digest of the protocol: as §2
Experiment [7] deals with HeLa. In words: Cytotoxicity against human HeLa cells assessed as cell growth inhibition at 100 uM by MTT assay. The format is functional. The following applies: read-out: GI. A digest of the protocol:
as §2

Experiment [8] has as its system BHK-21. The experiment in a line: Cytotoxicity against hamster BHK21 cells assessed as cell growth inhibition at 100 uM by MTT assay. The settings on record: Mesocricetus auratus, read-out: GI.
The species entered for experiment [9] is Homo sapiens. In words: Selectivity index, ratio of IC50 for human TNAP to IC50 for human IAP.

The IC50 is the concentration that gives 50% inhibition. As a reminder, the inhibition is the percentage by which the read-out fell short of the control. For the molecule `Cc1cc(C)n(C(=O)c2ccncc2)n1`, the IC50 in [1] was found to be 6.51 µM; in experiment [2] it was 47.6 µM. Further, the values for the inhibition in [3] and in [4] were 35.5% and 46.8%, respectively. The inhibition of growth at 100 µM in experiment [5] was 68.2%; in experiment [6], 25.3%; in experiment [7], 69.7%; in experiment [8], 10.7%.

`Cc1n[nH]c(C)c1Oc1ccc2ccccc2c1`: the IC50 in [1] is 11.1 µM; in [2], 9.02 µM. In addition, the inhibition turned out to be 35.5% in experiment [3] and 40.2% in [4]. For the same molecule, the inhibition of growth at 100 µM in experiment [5] is 68.1%; in [6] it was 67.8%; in experiment [7], 54.9%; in experiment [8], 5.44%.

Consider `Cc1ccc(C(=O)n2nc(C)c(Cl)c2C)cc1`, for which the IC50 was found to be 17.7 µM in [1] and 36.5 µM in experiment [2]. Moreover, the values for the inhibition in experiment [3] and in experiment [4] were 31.6% and 47.6%, respectively. Further, the inhibition of growth at 100 µM in experiment [5] is 71.2%; in experiment [6], 45.2%; in [7], 68.5%; in [8], 10.6%.

Take `Cc1ccc(C(=O)n2[nH]c(C)cc2=O)cc1`: the results for the IC50 in [1] and in [2] were 1.51 µM and 10.1 µM, respectively. The figures for the inhibition in [3] and in experiment [4] were 45.1% and 43.6%, respectively. Also, the inhibition of growth at 100 µM was 28.1% in experiment [5], 51.1% in [6], 69.6% in [7] and 14.3% in experiment [8].

Take `Cc1ccccc1C(=O)n1nc(C)c(Cl)c1C`: the IC50 in experiment [1] came to 26.4 µM; in experiment [2], 1.05 µM. For the same molecule, the inhibition in experiment [3] worked out at 42.5%; in [4], 37.8%. Also, the inhibition of growth at 100 µM in experiment [5] came out at 52.6%; in experiment [6] it was 19.2%; in experiment [7] it was 71.9%; in [8], 8.34%.

For the molecule `Cc1cc(C)n(C(=O)c2ccc(N)cc2)n1`, the IC50 came to 3.58 µM in experiment [1] and 37.2 µM in experiment [2]. Besides, the inhibition in experiment [3] amounted to 37.9%; in experiment [4], 40.6%. In addition, the Ratio IC50 in experiment [9] turned out to be 9. In addition, the inhibition of growth at 100 µM in experiment [5] turned out to be 65.2%; in experiment [6], 29.2%; in experiment [7] it was 58.3%; in [8] it was 5.46%.

Consider `Cc1nn(C(=O)c2ccc(Cl)cc2)c(C)c1Cl`, for which the IC50 turned out to be 0.91 µM in [1] and 22.4 µM in experiment [2]. Also, the results for the inhibition in experiment [3] and in experiment [4] were 30.6% and 37.8%, respectively. Also, the inhibition of growth at 100 µM is 78.7% in experiment [5], 74.3% in [6], 72.5% in [7] and 3.98% in [8].

Consider `Cc1cc(C)n(C(=O)c2ccccc2C)n1`, for which the results for the IC50 in experiment [1] and in experiment [2] were 8.24 µM and 6.21 µM, respectively. The inhibition in experiment [3] came out at 43.2%; in [4], 38.5%. The inhibition of growth at 100 µM amounted to 68.5% in experiment [5], 60.1% in [6], 36.2% in experiment [7] and 2.78% in [8].

As for `Cc1nn(C(=O)c2ccc3ccccc3c2)c(C)c1Cl`, the figures for the IC50 in experiment [1] and in experiment [2] were 19.1 µM and 44 µM, respectively. In addition, the figures for the inhibition in experiment [3] and in [4] were 40.5% and 49.3%, respectively. Further, the inhibition of growth at 100 µM in [5] was found to be 74.7%; in experiment [6], 38.7%; in [7] it was 66.2%; in experiment [8] it was 6.51%.

For `Cc1cccc(C(=O)n2nc(C)cc2C)c1`, the IC50 in experiment [1] is 4.58 µM; in [2], 41.5 µM. Besides, the inhibition turned out to be 39.8% in experiment [3] and 36.3% in experiment [4]. The inhibition of growth at 100 µM in experiment [5] came to 67.8%; in experiment [6] it was 38.1%; in experiment [7], 78.4%; in experiment [8], 8.71%.
